The results in this text go back to ChEMBL document CHEMBL2331233, “Rational design, efficient syntheses and biological evaluation of N,N'-symmetrically bis-substituted butylimidazole analogs as a new class of potent Angiotensin II receptor blockers” (Eur J Med Chem, 2013).

The target of assay [1] is T1, Type-1 angiotensin II receptor (Homo sapiens, UniProt P30556).
T1 sequence (P30556 whole entry): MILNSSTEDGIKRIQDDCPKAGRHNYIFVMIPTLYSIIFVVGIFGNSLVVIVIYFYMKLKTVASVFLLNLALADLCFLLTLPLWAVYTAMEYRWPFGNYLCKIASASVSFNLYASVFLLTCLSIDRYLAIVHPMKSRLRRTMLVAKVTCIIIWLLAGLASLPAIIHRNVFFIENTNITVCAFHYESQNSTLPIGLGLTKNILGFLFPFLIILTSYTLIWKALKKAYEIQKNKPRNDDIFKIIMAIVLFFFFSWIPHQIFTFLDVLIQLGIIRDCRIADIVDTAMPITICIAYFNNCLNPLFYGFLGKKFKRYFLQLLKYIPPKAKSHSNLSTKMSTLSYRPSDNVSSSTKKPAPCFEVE
The assay is described as follows: Displacement of [125I-Sar1-Ile8]-ANG2 from human Angiotensin 2 type-1 receptor expressed in HEK293 cells after 1 hr by gamma counting analysis. It counts as cell-based. An outline of the steps: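 Membranes from HEK 293 cells stably transfected with human AT1 receptor (Geneticin 700 µg/mL selection) incubated in buffer B (50 mM Tris–HCl, 1 mM EDTA, 10 mM MgCl2, 0.2% BSA, bacitracin, aprotinin, pH 7.4) with 100,000–120,000 cpm radioligand and increasing analog concentrations, 1 h, 24 °C; GF/C filtration. Nonspecific binding with 1000 nM [Sar1-Ile8]ANGII. One-site nonlinear fit gives -log IC50; 2–4 experiments.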
A general note: In a radioligand displacement assay an active substance lowers the binding of a labelled ligand.

Assay [2] in a line: Antagonist activity at Angiotensin 2 type-1 receptor in Wistar rat uterus assessed as suppression of ANG2-induced contraction.

On to `CCCCc1c[n+](Cc2ccc(-c3ccccc3-c3nn[nH]n3)cc2)c(CO)n1Cc1ccc(-c2ccccc2-c2nn[nH]n2)cc1.[Br-]`, for which, in assay [1], the 50% inhibitory concentration (IC50) is 4.27 nM. In addition, the pA2 in assay [2] is 8.58.

In assay [1], `CCCCc1n(Cc2ccc(-c3ccccc3-c3nn[nH]n3)cc2)c(CO)c(Cl)[n+]1Cc1ccc(-c2ccccc2-c2nn[nH]n2)cc1` showed an IC50 of 417 nM.

On to `CCCCc1c(Br)[n+](Cc2ccc(-c3ccccc3-c3nn[nH]n3)cc2)cn1Cc1ccc(-c2ccccc2-c2nn[nH]n2)cc1`, for which, in assay [1], the IC50 is 708 nM.

The compound `CCCCc1c[n+](Cc2ccc(-c3ccccc3C(=O)O)cc2)c(CO)n1Cc1ccc(-c2ccccc2C(=O)O)cc1` showed an IC50 in assay [1] of 501 nM.

Compound `CCCCc1c[n+](Cc2ccc(-c3ccccc3-c3nn[nH]n3)cc2)cn1Cc1ccc(-c2ccccc2-c2nn[nH]n2)cc1` had an IC50 in assay [1] of 0.347 nM.

As for `CCCCc1c[n+](Cc2ccc(-c3ccccc3C(=O)O)cc2)cn1Cc1ccc(-c2ccccc2C(=O)O)cc1`, the IC50 in assay [1] was 331 nM.

The compound `CCCCc1c(Cl)[n+](Cc2ccc(-c3ccccc3-c3nn[nH]n3)cc2)cn1Cc1ccc(-c2ccccc2-c2nn[nH]n2)cc1` gave a 50% inhibitory concentration (IC50) in assay [1] of 832 nM.

In assay [1], `CCCCc1c[n+](Cc2ccc(-c3ccccc3-c3nn[n-]n3)cc2)cn1Cc1ccc(-c2ccccc2-c2nn[nH]n2)cc1` gave an IC50 of 0.912 nM.

In assay [1], `CCCCc1n(Cc2ccc(-c3ccccc3-c3nn[nH]n3)cc2)cc[n+]1Cc1ccc(-c2ccccc2-c2nn[nH]n2)cc1` had an IC50 of 1700 nM.

With `CCCCc1c(Cl)[n+](Cc2ccc(-c3ccccc3-c3nn[nH]n3)cc2)c(CO)n1Cc1ccc(-c2ccccc2-c2nn[nH]n2)cc1`, in assay [1], the IC50 was 6460 nM.

As to `CCCCc1c(Br)[n+](Cc2ccc(-c3ccccc3-c3nn[nH]n3)cc2)c(CO)n1Cc1ccc(-c2ccccc2-c2nn[nH]n2)cc1.[Br-]`, the IC50 in assay [1] was 42.7 nM. For the same compound, the pA2 in assay [2] stood at 7.13.

In assay [1], `CCCCc1c[n+](Cc2ccc(-c3ccccc3-c3nn[n-]n3)cc2)cn1Cc1ccc(-c2ccccc2-c2nn[n-]n2)cc1.[Br-].[Na+].[Na+]` had an IC50 of 2.88 nM. Moreover, in assay [2], the pA2 amounted to 8.45.

As a reminder, the IC50 is the concentration that gives 50% inhibition. Read a high IC50 as weaker potency in that assay. In general, pA2 refers to the negative logarithm of the molar antagonist concentration that doubles the agonist concentration needed for the same response.
